The source made the active and inactive calls. The rule behind the calls is not given here.
Columns and labels:
Bacillus cereus [1] = assay: Antibacterial activity against Bacillus cereus CECT 148 assessed as inhibition of microbial growth at 125 ug/ml incubated for 18 hrs by 2-fold microtiter broth dilution method; type: functional, organism-based
In short: (§1)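 Compounds in DMSO, ten 2-fold serial dilutions (125 down to 0.24 µg/mL tested). Bacteria at OD620 = 0.001 in Nutrient Broth mixed 1:1 with dilutions. Incubated overnight (18 h) at 28°C or 37°C according to strain. Growth read turbidimetrically at OD620. MIC is the lowest concentration giving complete growth inhibition. Triplicate runs. Tetracycline as reference.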

Bacillus subtilis [2] = assay: Antibacterial activity against Bacillus subtilis CECT 35 assessed as inhibition of microbial growth at 125 ug/ml incubated for 18 hrs by 2-fold microtiter broth dilution method; type: functional, organism-based; in short: as §1
Salmonella typhi [3] = assay: Antibacterial activity against Salmonella typhi CECT 409 assessed as inhibition of microbial growth at 125 ug/ml incubated for 18 hrs by 2-fold microtiter broth dilution method; type: functional, organism-based; details: Salmonella enterica subsp. enterica serovar Typhi
In short: (§2)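 Compounds in DMSO, ten 2-fold serial dilutions (125 down to 0.24 µg/mL), mixed 1:1 with bacteria in Nutrient Broth at OD620 = 0.001. Incubated overnight (18 h) at 28 or 37 °C depending on strain. Growth read turbidimetrically at OD620; MIC is the lowest concentration completely inhibiting growth, per CLSI. Triplicate runs; tetracycline reference.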

Enterococcus faecalis [4] = assay: Antibacterial activity against Enterococcus faecalis CECT 481 assessed as inhibition of microbial growth at 125 ug/ml incubated for 18 hrs by 2-fold microtiter broth dilution method; type: functional, organism-based; in short: as §1
Escherichia coli [5] = assay: Antibacterial activity against Escherichia coli CECT 100 assessed as inhibition of microbial growth at 125 ug/ml incubated for 18 hrs by 2-fold microtiter broth dilution method; type: functional, organism-based; in short: as §1
[6] = tested on: Pectobacterium carotovorum; assay: Antibacterial activity against Erwinia carotovora CECT 225 assessed as inhibition of microbial growth at 125 ug/ml incubated for 18 hrs by 2-fold microtiter broth dilution method; type: functional, organism-based; in short: as §1
Staphylococcus aureus [7] = assay: Antibacterial activity against Staphylococcus aureus CECT 86 assessed as inhibition of microbial growth at 125 ug/ml incubated for 18 hrs by 2-fold microtiter broth dilution method; type: functional, organism-based; in short: as §1
Escherichia coli [8] = assay: Antibacterial activity against Escherichia coli CECT 405 assessed as inhibition of microbial growth at 125 ug/ml incubated for 18 hrs by 2-fold microtiter broth dilution method; type: functional, organism-based; in short: as §1
Escherichia coli [9] = assay: Antibacterial activity against Escherichia coli CECT 100 assessed as inhibition of microbial growth incubated for 18 hrs by 2-fold microtiter broth dilution method; type: functional, organism-based; details: CECT 100, 18 h; in short: as §1
Bacillus cereus [10] = assay: Antibacterial activity against Bacillus cereus CECT 148 assessed as inhibition of microbial growth incubated for 18 hrs by 2-fold microtiter broth dilution method; type: functional, organism-based; details: CECT 148, 18 h; in short: as §1
[11] = tested on: Pectobacterium carotovorum; assay: Antibacterial activity against Erwinia carotovora CECT 225 assessed as inhibition of microbial growth incubated for 18 hrs by 2-fold microtiter broth dilution method; type: functional, organism-based; details: CECT 225, 18 h; in short: as §1
Escherichia coli [12] = assay: Antibacterial activity against Escherichia coli CECT 405 assessed as inhibition of microbial growth incubated for 18 hrs by 2-fold microtiter broth dilution method; type: functional, organism-based; details: CECT 405, 18 h; in short: as §1
Salmonella typhi [13] = assay: Antibacterial activity against Salmonella typhi CECT 409 assessed as inhibition of microbial growth incubated for 18 hrs by 2-fold microtiter broth dilution method; type: functional, organism-based, Salmonella enterica subsp. enterica serovar Typhi; details: Salmonella enterica, CECT 409, 18 h; in short: as §2
Enterococcus faecalis [14] = assay: Antibacterial activity against Enterococcus faecalis CECT 481 assessed as inhibition of microbial growth incubated for 18 hrs by 2-fold microtiter broth dilution method; type: functional, organism-based; details: CECT 481, 18 h; in short: as §1
Bacillus subtilis [15] = assay: Antibacterial activity against Bacillus subtilis CECT 35 assessed as inhibition of microbial growth incubated for 18 hrs by 2-fold microtiter broth dilution method; type: functional, organism-based; details: CECT 35, 18 h; in short: as §1
Staphylococcus aureus [16] = assay: Antibacterial activity against Staphylococcus aureus CECT 86 assessed as inhibition of microbial growth incubated for 18 hrs by 2-fold microtiter broth dilution method; type: functional, organism-based; details: CECT 86, 18 h; in short: as §1

Row | Structure (SMILES) | growth inhibition (GI) (Bacillus cereus [1]) | growth inhibition (GI) (Bacillus subtilis [2]) | growth inhibition (GI) (Salmonella typhi [3]) | growth inhibition (GI) (Enterococcus faecalis [4]) | growth inhibition (GI) (Escherichia coli [5]) | growth inhibition (GI) [6] | growth inhibition (GI) (Staphylococcus aureus [7]) | growth inhibition (GI) (Escherichia coli [8]) | MIC (Escherichia coli [9]) [µg/mL] | MIC (Bacillus cereus [10]) [µg/mL] | MIC [11] [µg/mL] | MIC (Escherichia coli [12]) [µg/mL] | MIC (Salmonella typhi [13]) [µg/mL] | MIC (Enterococcus faecalis [14]) [µg/mL] | MIC (Bacillus subtilis [15]) [µg/mL] | MIC (Staphylococcus aureus [16]) [µg/mL]
1 | COc1c(Br)cc(C2=C(C(=O)c3ccc(O)c(Br)c3)C(=O)O/C2=C\c2cc(Br)c(O)c(Br)c2)cc1Br | inactive | inactive | inactive | inactive | inactive | inactive | inactive | inactive |  |  |  |  |  |  |  | 
2 | COc1ccc(C2=C(C(=O)c3ccc(O)cc3)C(=O)O/C2=C\c2ccc(O)c(Br)c2)cc1Br | inactive | inactive | inactive | inactive | inactive | inactive | inactive | inactive |  |  |  |  |  |  |  | 
3 | O=C1O/C(=C\c2ccc(O)cc2)C(c2ccc(O)cc2)=C1C(=O)c1ccco1 |  |  |  |  |  |  |  |  | 31.2 | 15.6 | > 125 | 31.2 | 15.6 | 31.2 | > 125 | 15.6
4 | COc1ccc(C2=C(C(=O)c3cc(Br)c(O)c(Br)c3)C(=O)O/C2=C\c2ccc(O)c(Br)c2)cc1Br | inactive | inactive | inactive | inactive | inactive | inactive | inactive | inactive |  |  |  |  |  |  |  | 
5 | COc1c(Br)cc(C2=C(C(=O)c3cc(Br)c(O)c(Br)c3)C(=O)O/C2=C\c2cc(Br)c(O)c(Br)c2)cc1Br | inactive | inactive | inactive | inactive | inactive | inactive | inactive | inactive |  |  |  |  |  |  |  | 
6 | COc1ccc(C2=C(C(=O)c3ccco3)C(=O)O/C2=C\c2ccc(O)cc2)cc1 | inactive | inactive | inactive | inactive | inactive | inactive | inactive | inactive |  |  |  |  |  |  |  | 
7 | COc1ccc(C2=C(C(=O)c3ccc(O)c(Br)c3)C(=O)O/C2=C\c2ccc(O)c(Br)c2)cc1Br | inactive | inactive | inactive | inactive | inactive | inactive | inactive | inactive |  |  |  |  |  |  |  | 
8 | COc1c(Br)cc(C2=C(C(=O)c3ccc(O)cc3)C(=O)O/C2=C\c2cc(Br)c(O)c(Br)c2)cc1Br | inactive | inactive | inactive | inactive | inactive | inactive | inactive | inactive |  |  |  |  |  |  |  | 
9 | O=C1O/C(=C\c2cc(Br)c(O)c(Br)c2)C(c2ccc(O)cc2)=C1C(=O)c1cc(Br)c(O)c(Br)c1 |  |  |  |  |  |  |  |  | > 125 | 15.6 | 125 | 15.6 | 15.6 | 15.6 | 125 | 15.6
10 | O=C1O/C(=C\c2cc(Br)c(O)c(Br)c2)C(c2cc(Br)c(O)c(Br)c2)=C1C(=O)c1ccc(O)cc1 |  |  |  |  |  |  |  |  | > 125 | 3.9 | 125 | 7.81 | 3.9 | 3.9 | 125 | 3.9
11 | O=C1O/C(=C\c2ccc(O)cc2)C(c2cc(Br)c(O)c(Br)c2)=C1C(=O)c1cc(Br)c(O)c(Br)c1 |  |  |  |  |  |  |  |  | > 125 | 7.81 | 125 | 7.81 | 7.81 | 7.81 | 125 | 7.81
